From ChEMBL document CHEMBL1151448, “Comparative antianaerobic activities of doripenem determined by MIC and time-kill analysis” (2008)
Converted amounts (≈) assume the structure as drawn.

Experiments:
Assay type in all cases: functional
Clostridium perfringens [1] = test: Antimicrobial activity against Clostridium perfringens isolated from intra-abdominal infection and pelvic inflammatory disease patients after 48 hrs by time kill analysis
Summary of the method: (§1)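 Macrodilution in prereduced brucella broth with 5% laked horse blood cells, 5 μg/ml hemin and 1 μg/ml vitamin K1. Final inoculum 10^6 to 10^7 CFU/ml, prepared inside the anaerobe chamber. Vials incubated 48 h at 35°C in a shaking water bath. MIC read by inspecting the time-kill tubes, alongside an antibiotic-free growth control.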

[2] = test system: Fusobacterium necrophorum; test: Antimicrobial activity against Fusobacterium necrophorum isolated from intra-abdominal infection and pelvic inflammatory disease patients after 48 hrs by agar dilution method
Summary of the method: (§2)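 CLSI agar dilution on brucella blood agar supplemented with laked sheep blood, hemin and vitamin K. Inocula of about 1 × 10^5 CFU/spot were applied by Steers replicator, and plates were incubated 48 h at 35°C in an anaerobic glove box. MIC was the concentration giving marked growth reduction versus the anaerobic control plate. QC strains were included each run, and β-lactamase was detected by Cefinase disk.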

[3] = test system: Paraclostridium bifermentans; test: Antimicrobial activity against Clostridium bifermentans isolated from intra-abdominal infection and pelvic inflammatory disease patients after 48 hrs by agar dilution method; summary of the method: as §2
Finegoldia magna [4] = test: Antimicrobial activity against Finegoldia magna isolated from intra-abdominal infection and pelvic inflammatory disease patients after 48 hrs by agar dilution method; summary of the method: as §2
Porphyromonas gingivalis = test: Antimicrobial activity against Porphyromonas gingivalis isolated from intra-abdominal infection and pelvic inflammatory disease patients after 48 hrs by agar dilution method; summary of the method: as §2
Fusobacterium mortiferum = test: Antimicrobial activity against beta lactamase-positive Fusobacterium mortiferum isolated from intra-abdominal infection and pelvic inflammatory disease patients after 48 hrs by agar dilution method; summary of the method: as §2
Clostridium perfringens [5] = test: Antimicrobial activity against Clostridium perfringens isolated from intra-abdominal infection and pelvic inflammatory disease patients after 48 hrs by agar dilution method
Summary of the method: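 CLSI agar dilution on brucella blood agar supplemented with laked sheep blood, hemin and vitamin K. Inoculum about 1 × 10^5 CFU/spot, applied by Steers replicator. Plates incubated 48 h at 35°C in an anaerobic glove box. MIC is the concentration giving marked growth reduction versus the anaerobic control plate. Standard QC strains included in each run.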

Clostridium cadaveris = test: Antimicrobial activity against Clostridium cadaveris isolated from intra-abdominal infection and pelvic inflammatory disease patients after 48 hrs by agar dilution method; summary of the method: as §2
Fusobacterium varium = test: Antimicrobial activity against Fusobacterium varium isolated from intra-abdominal infection and pelvic inflammatory disease patients after 48 hrs by agar dilution method; summary of the method: as §2
[6] = test system: Prevotella melaninogenica; test: Antimicrobial activity against beta lactamase-positive Prevotella melaninogenica isolated from intra-abdominal infection and pelvic inflammatory disease patients after 48 hrs by agar dilution method; summary of the method: as §2
Prevotella corporis = test: Antimicrobial activity against beta lactamase-positive Prevotella corporis isolated from intra-abdominal infection and pelvic inflammatory disease patients after 48 hrs by agar dilution method; summary of the method: as §2
Bacteroides fragilis [7] = test: Antimicrobial activity against beta lactamase-positive Bacteroides fragilis isolated from intra-abdominal infection and pelvic inflammatory disease patients after 48 hrs by time kill analysis
Summary of the method: (§3)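 The MIC was read by inspecting macrodilution time-kill tubes. Vials held prereduced brucella broth with 5% laked horse blood cells, hemin 5 μg/ml and vitamin K1 1 μg/ml. Final inoculum was 10^6–10^7 CFU/ml, prepared inside the anaerobe chamber. Vials were incubated 48 h at 35°C in a shaking water bath.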

Prevotella disiens = test: Antimicrobial activity against beta lactamase-positive Prevotella disiens isolated from intra-abdominal infection and pelvic inflammatory disease patients after 48 hrs by agar dilution method; summary of the method: as §2
[8] = test system: Enterocloster clostridioformis; test: Antimicrobial activity against Clostridium clostridioforme isolated from intra-abdominal infection and pelvic inflammatory disease patients after 48 hrs by agar dilution method; summary of the method: as §2
Anaerococcus tetradius = test: Antimicrobial activity against Anaerococcus tetradius isolated from intra-abdominal infection and pelvic inflammatory disease patients after 48 hrs by agar dilution method; summary of the method: as §2
Bacteroides ovatus = test: Antimicrobial activity against beta lactamase-positive Bacteroides ovatus isolated from intra-abdominal infection and pelvic inflammatory disease patients after 48 hrs by agar dilution method; summary of the method: as §2
[9] = test system: Bacteroides thetaiotaomicron; test: Antimicrobial activity against beta lactamase-positive Bacteroides thetaiotaomicron isolated from intra-abdominal infection and pelvic inflammatory disease patients after 48 hrs by agar dilution method; summary of the method: as §2
Prevotella buccae = test: Antimicrobial activity against beta lactamase-positive Prevotella buccae isolated from intra-abdominal infection and pelvic inflammatory disease patients after 48 hrs by agar dilution method; conditions: Segatella buccae; summary of the method: as §2
Prevotella denticola = test: Antimicrobial activity against beta lactamase-positive Prevotella denticola isolated from intra-abdominal infection and pelvic inflammatory disease patients after 48 hrs by agar dilution method; summary of the method: as §2
[10] = test system: Peptostreptococcus anaerobius; test: Antimicrobial activity against Peptostreptococcus anaerobius isolated from intra-abdominal infection and pelvic inflammatory disease patients after 48 hrs by agar dilution method; summary of the method: as §2
Finegoldia magna [11] = test: Antimicrobial activity against beta lactamase-positive Finegoldia magna isolated from intra-abdominal infection and pelvic inflammatory disease patients after 48 hrs by time kill analysis; summary of the method: as §3
[Clostridium] innocuum = Antimicrobial activity against Clostridium innocuum isolated from intra-abdominal infection and pelvic inflammatory disease patients after 48 hrs by agar dilution method; summary of the method: as §2
Thomasclavelia ramosa = test: Antimicrobial activity against Clostridium ramosum isolated from intra-abdominal infection and pelvic inflammatory disease patients after 48 hrs by agar dilution method; summary of the method: as §2
Clostridioides difficile [12] = test: Antimicrobial activity against Clostridium difficile isolated from intra-abdominal infection and pelvic inflammatory disease patients after 48 hrs by time kill analysis; summary of the method: as §1
Parvimonas micra = test: Antimicrobial activity against Micromonas micros isolated from intra-abdominal infection and pelvic inflammatory disease patients after 48 hrs by agar dilution method; summary of the method: as §2
Bacteroides fragilis [13] = test: Antimicrobial activity against beta lactamase-positive Bacteroides fragilis isolated from intra-abdominal infection and pelvic inflammatory disease patients after 48 hrs by agar dilution method; summary of the method: as §2
Anaerococcus prevotii = test: Antimicrobial activity against Anaerococcus prevotii isolated from intra-abdominal infection and pelvic inflammatory disease patients after 48 hrs by agar dilution method; summary of the method: as §2
Phocaeicola vulgatus = test: Antimicrobial activity against beta lactamase-positive Bacteroides vulgatus isolated from intra-abdominal infection and pelvic inflammatory disease patients after 48 hrs by agar dilution method; summary of the method: as §2
[14] = test system: Porphyromonas asaccharolytica; test: Antimicrobial activity against Porphyromonas asaccharolyticus isolated from intra-abdominal infection and pelvic inflammatory disease patients after 48 hrs by agar dilution method; summary of the method: as §2
Clostridioides difficile [15] = test: Antimicrobial activity against Clostridium difficile isolated from intra-abdominal infection and pelvic inflammatory disease patients after 48 hrs by agar dilution method; summary of the method: as §2
Porphyromonas levii = test: Antimicrobial activity against Porphyromonas levii isolated from intra-abdominal infection and pelvic inflammatory disease patients after 48 hrs by agar dilution method; summary of the method: as §2
[16] = test system: Peptoniphilus asaccharolyticus; test: Antimicrobial activity against Peptoniphilus asaccharolyticus isolated from intra-abdominal infection and pelvic inflammatory disease patients after 48 hrs by agar dilution method; summary of the method: as §2
Prevotella bivia = test: Antimicrobial activity against beta lactamase-positive Prevotella bivia isolated from intra-abdominal infection and pelvic inflammatory disease patients after 48 hrs by agar dilution method; summary of the method: as §2
Prevotella intermedia [17] = test: Antimicrobial activity against beta lactamase-positive Prevotella intermedia isolated from intra-abdominal infection and pelvic inflammatory disease patients after 48 hrs by time kill analysis; summary of the method: as §3
Prevotella intermedia [18] = test: Antimicrobial activity against beta lactamase-positive Prevotella intermedia isolated from intra-abdominal infection and pelvic inflammatory disease patients after 48 hrs by agar dilution method; summary of the method: as §2
[19] = test system: Clostridium paraputrificum; test: Antimicrobial activity against Clostridium paraputrificum isolated from intra-abdominal infection and pelvic inflammatory disease patients after 48 hrs by agar dilution method; summary of the method: as §2
Fusobacterium nucleatum = test: Antimicrobial activity against beta lactamase-positive Fusobacterium nucleatum isolated from intra-abdominal infection and pelvic inflammatory disease patients after 48 hrs by agar dilution method; summary of the method: as §2
Prevotella nigrescens = test: Antimicrobial activity against beta lactamase-positive Prevotella nigrescens isolated from intra-abdominal infection and pelvic inflammatory disease patients after 48 hrs by agar dilution method; summary of the method: as §2
[20] = test system: Parabacteroides distasonis; test: Antimicrobial activity against beta lactamase-positive Bacteroides distasonis isolated from intra-abdominal infection and pelvic inflammatory disease patients after 48 hrs by agar dilution method; summary of the method: as §2
[21] = test system: Paeniclostridium sordellii; test: Antimicrobial activity against Clostridium sordellii isolated from intra-abdominal infection and pelvic inflammatory disease patients after 48 hrs by agar dilution method; conditions: Paraclostridium sordellii; summary of the method: as §2

## CCC[C@@H]1C[C@@H](C(=O)N[C@@H]([C@H]2O[C@H](SC)[C@H](O)[C@@H](O)[C@H]2O)[C@H](C)Cl)N(C)C1 [CLINDAMYCIN]
Clostridium perfringens [1]
  MIC: 0.125 µg/mL (≈ 0.294 µM)
[2]
  MIC50: 0.06 µg/mL (≈ 0.141 µM)
  MIC90: 0.25 µg/mL (≈ 0.588 µM)
[3]
  MIC: 0.06 µg/mL (≈ 0.141 µM)
Finegoldia magna [4]
  MIC50: 2 µg/mL (≈ 4.71 µM)
  MIC90: > 16 µg/mL
Porphyromonas gingivalis
  MIC: ≤ 0.016 µg/mL
Fusobacterium mortiferum
  MIC: 0.06 µg/mL (≈ 0.141 µM)
  MIC50: 0.06 µg/mL (≈ 0.141 µM)
  MIC90: 0.25 µg/mL (≈ 0.588 µM)
Clostridium perfringens [5]
  MIC50: 1 µg/mL (≈ 2.35 µM)
  MIC90: 2 µg/mL (≈ 4.71 µM)
Clostridium cadaveris
  MIC: 0.03 µg/mL (≈ 0.0706 µM)
Fusobacterium varium
  MIC50: 4 µg/mL (≈ 9.41 µM)
  MIC90: 16 µg/mL (≈ 37.6 µM)
[6]
  MIC50: 0.03 µg/mL (≈ 0.0706 µM)
  MIC90: ≤ 0.016 µg/mL
Prevotella corporis
  MIC: ≤ 0.016 µg/mL
  MIC50: ≤ 0.016 µg/mL
  MIC90: 0.03 µg/mL (≈ 0.0706 µM)
Bacteroides fragilis [7]
  MIC: 0.5 µg/mL (≈ 1.18 µM)
Prevotella disiens
  MIC50: ≤ 0.016 µg/mL
  MIC90: 0.03 µg/mL (≈ 0.0706 µM)
[8]
  MIC: 0.06 µg/mL (≈ 0.141 µM)
Anaerococcus tetradius
  MIC: 0.5 µg/mL (≈ 1.18 µM)
  MIC50: 0.5 µg/mL (≈ 1.18 µM)
Bacteroides ovatus
  MIC50: 2 µg/mL (≈ 4.71 µM)
  MIC90: > 16 µg/mL
[9]
  MIC50: 4 µg/mL (≈ 9.41 µM)
  MIC90: 8 µg/mL (≈ 18.8 µM)
Prevotella buccae
  MIC: ≤ 0.016 µg/mL
  MIC50: ≤ 0.016 µg/mL
  MIC90: 0.03 µg/mL (≈ 0.0706 µM)
Prevotella denticola
  MIC50: 0.03 µg/mL (≈ 0.0706 µM)
  MIC90: 0.03 µg/mL (≈ 0.0706 µM)
[10]
  MIC: 0.03 µg/mL (≈ 0.0706 µM)
  MIC50: 0.03 µg/mL (≈ 0.0706 µM)
  MIC90: 0.25 µg/mL (≈ 0.588 µM)
Finegoldia magna [11]
  MIC: 0.25 µg/mL (≈ 0.588 µM)
[Clostridium] innocuum
  MIC50: 1 µg/mL (≈ 2.35 µM)
Thomasclavelia ramosa
  MIC50: 4 µg/mL (≈ 9.41 µM)
Clostridioides difficile [12]
  MIC: 8 µg/mL (≈ 18.8 µM)
Parvimonas micra
  MIC50: 0.25 µg/mL (≈ 0.588 µM)
  MIC90: 0.5 µg/mL (≈ 1.18 µM)
Bacteroides fragilis [13]
  MIC50: 1 µg/mL (≈ 2.35 µM)
  MIC90: 4 µg/mL (≈ 9.41 µM)
Anaerococcus prevotii
  MIC: 0.125 µg/mL (≈ 0.294 µM)
Phocaeicola vulgatus
  MIC50: 0.03 µg/mL (≈ 0.0706 µM)
  MIC90: 0.5 µg/mL (≈ 1.18 µM)
[14]
  MIC: ≤ 0.016 µg/mL
Clostridioides difficile [15]
  MIC50: 8 µg/mL (≈ 18.8 µM)
  MIC90: > 16 µg/mL
Porphyromonas levii
  MIC: ≤ 0.016 µg/mL
[16]
  MIC50: 0.06 µg/mL (≈ 0.141 µM)
  MIC90: > 16 µg/mL
Prevotella bivia
  MIC50: 0.03 µg/mL (≈ 0.0706 µM)
  MIC90: > 16 µg/mL
Prevotella intermedia [17]
  MIC: 0.016 µg/mL (≈ 0.0376 µM)
Prevotella intermedia [18]
  MIC50: ≤ 0.016 µg/mL
  MIC90: 0.03 µg/mL (≈ 0.0706 µM)
[19]
  MIC: 8 µg/mL (≈ 18.8 µM)
Fusobacterium nucleatum
  MIC90: 0.125 µg/mL (≈ 0.294 µM)
Prevotella nigrescens
  MIC50: ≤ 0.016 µg/mL
  MIC90: ≤ 0.016 µg/mL
[20]
  MIC50: 4 µg/mL (≈ 9.41 µM)
  MIC90: > 16 µg/mL
[21]
  MIC: 1 µg/mL (≈ 2.35 µM)
